Source: ChEMBL document CHEMBL1148591, “Isothiazolopyridones: synthesis, structure, and biological activity of a new class of antibacterial agents” (J Med Chem, 2006)
Values after ≈ are worked out from the molar mass of the structure shown. Active and inactive are the calls of the source. No cut-off for these calls is given here.

Key:
[1] = target: DNA gyrase (Staphylococcus aureus) (UniProt P0A0K8+P20831); test: Inhibition of DNA gyrase supercoiling in Staphylococcus aureus ATCC 29213; assay type: protein-complex assay
Chain of DNA gyrase (Staphylococcus aureus) (P0A0K8 2-644 limits assumed): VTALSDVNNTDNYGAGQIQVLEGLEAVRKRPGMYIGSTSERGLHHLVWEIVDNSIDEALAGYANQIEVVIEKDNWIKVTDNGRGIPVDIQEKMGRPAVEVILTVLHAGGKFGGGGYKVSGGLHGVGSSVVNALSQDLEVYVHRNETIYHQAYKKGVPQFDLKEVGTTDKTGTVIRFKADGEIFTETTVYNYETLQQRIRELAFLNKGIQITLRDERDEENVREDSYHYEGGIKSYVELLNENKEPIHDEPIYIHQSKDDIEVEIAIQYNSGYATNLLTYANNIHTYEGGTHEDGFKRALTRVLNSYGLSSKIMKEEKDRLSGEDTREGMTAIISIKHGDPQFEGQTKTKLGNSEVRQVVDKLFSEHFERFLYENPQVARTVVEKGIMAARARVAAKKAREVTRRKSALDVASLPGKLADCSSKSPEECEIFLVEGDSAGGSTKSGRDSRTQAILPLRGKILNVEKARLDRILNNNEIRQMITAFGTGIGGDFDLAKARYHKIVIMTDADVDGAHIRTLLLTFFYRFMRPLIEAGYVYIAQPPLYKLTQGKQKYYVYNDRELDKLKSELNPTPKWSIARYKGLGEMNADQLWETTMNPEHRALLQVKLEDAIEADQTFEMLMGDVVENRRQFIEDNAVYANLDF
Chain of DNA gyrase (Staphylococcus aureus) (P20831 whole entry partner): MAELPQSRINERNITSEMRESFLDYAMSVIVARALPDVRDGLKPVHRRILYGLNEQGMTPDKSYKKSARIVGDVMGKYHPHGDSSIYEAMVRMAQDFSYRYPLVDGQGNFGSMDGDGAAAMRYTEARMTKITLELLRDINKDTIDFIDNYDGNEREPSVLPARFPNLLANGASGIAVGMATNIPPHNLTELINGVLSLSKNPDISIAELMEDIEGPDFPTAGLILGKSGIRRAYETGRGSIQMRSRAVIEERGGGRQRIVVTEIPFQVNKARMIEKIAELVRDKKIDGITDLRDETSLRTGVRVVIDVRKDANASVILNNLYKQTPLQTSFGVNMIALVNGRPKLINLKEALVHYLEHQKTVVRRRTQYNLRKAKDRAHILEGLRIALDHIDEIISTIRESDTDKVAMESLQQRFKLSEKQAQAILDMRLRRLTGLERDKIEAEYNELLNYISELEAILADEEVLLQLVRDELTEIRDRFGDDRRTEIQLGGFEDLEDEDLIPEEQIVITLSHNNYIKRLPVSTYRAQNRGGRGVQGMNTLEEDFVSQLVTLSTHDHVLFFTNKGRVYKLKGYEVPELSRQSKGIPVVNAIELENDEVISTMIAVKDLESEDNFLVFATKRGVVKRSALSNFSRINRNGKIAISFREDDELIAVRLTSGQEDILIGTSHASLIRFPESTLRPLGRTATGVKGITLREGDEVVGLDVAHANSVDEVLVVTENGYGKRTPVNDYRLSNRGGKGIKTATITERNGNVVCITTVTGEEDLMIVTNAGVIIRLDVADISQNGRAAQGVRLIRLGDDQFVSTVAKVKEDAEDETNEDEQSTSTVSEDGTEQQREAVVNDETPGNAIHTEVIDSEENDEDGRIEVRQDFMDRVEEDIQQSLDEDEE

Staphylococcus aureus = test: Antibacterial activity against Staphylococcus aureus ATCC 29213; assay type: functional
[2] = target: DNA topoisomerase 4 subunit A (Staphylococcus aureus, UniProt P0C1U9); test: Inhibition of topoisomerase 4 decatenation in Staphylococcus aureus ATCC 29213
Chain of DNA topoisomerase 4 subunit A (P0C1U9 whole entry): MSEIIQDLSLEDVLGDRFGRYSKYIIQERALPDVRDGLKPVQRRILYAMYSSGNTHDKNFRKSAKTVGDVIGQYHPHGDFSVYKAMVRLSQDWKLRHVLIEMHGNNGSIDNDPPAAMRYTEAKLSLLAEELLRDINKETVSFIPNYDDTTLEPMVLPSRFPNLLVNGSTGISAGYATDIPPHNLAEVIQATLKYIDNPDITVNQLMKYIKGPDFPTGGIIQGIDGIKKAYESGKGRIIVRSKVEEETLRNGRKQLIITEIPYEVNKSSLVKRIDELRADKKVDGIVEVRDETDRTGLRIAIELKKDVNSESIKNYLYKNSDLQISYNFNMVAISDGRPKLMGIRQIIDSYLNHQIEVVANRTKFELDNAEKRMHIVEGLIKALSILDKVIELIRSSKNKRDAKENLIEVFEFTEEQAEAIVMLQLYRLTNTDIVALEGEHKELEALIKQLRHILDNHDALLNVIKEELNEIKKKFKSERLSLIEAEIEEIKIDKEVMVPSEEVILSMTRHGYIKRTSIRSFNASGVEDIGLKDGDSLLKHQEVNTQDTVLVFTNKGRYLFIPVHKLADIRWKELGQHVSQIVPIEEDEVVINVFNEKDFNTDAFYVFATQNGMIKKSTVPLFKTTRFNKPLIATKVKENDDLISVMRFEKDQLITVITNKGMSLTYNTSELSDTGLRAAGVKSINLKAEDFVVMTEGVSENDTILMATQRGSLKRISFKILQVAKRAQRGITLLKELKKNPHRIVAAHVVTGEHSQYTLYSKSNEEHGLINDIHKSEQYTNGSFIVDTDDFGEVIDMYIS

Escherichia coli = test: Antibacterial activity against Escherichia coli ATCC 25922; assay type: functional
DNA gyrase = DNA gyrase (Escherichia coli, UniProt P0AES4+P0AES6); test: Inhibition of DNA gyrase supercoiling in Escherichia coli ATCC 25922; assay type: protein-complex assay
[3] = target: DNA topoisomerase II (Homo sapiens) (UniProt P11388+Q02880); test: Activity against human topoisomerase 2; assay type: protein assay
Summary of the method: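 Human topoisomerase II DNA cleavage assay. The read-out is EC₂, the drug concentration that enhances enzyme-mediated cleavage of double-stranded DNA 2-fold.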

| SMILES | Activity [1] | MIC (Staphylococcus aureus) | IC50 [2] | MIC (Escherichia coli) | IC50 (DNA gyrase) | Activity [3] |
| --- | --- | --- | --- | --- | --- | --- |
| CCc1c2s[nH]c(=O)c2c(=O)n2ccc(-c3cc(C)nc(C)c3)cc12 | inactive | 0.125 µg/mL (≈ 0.356 µM) | 6.3 µM | 1 µg/mL (≈ 2.85 µM) | 0.2 µM | inactive |
| O=C(O)c1cn(C2CC2)c2cc(N3CCNCC3)c(F)cc2c1=O [CIPROFLOXACIN] | – | 0.25 µg/mL (≈ 0.754 µM) | – | – | – | – |
| CCn1cc(C(=O)O)c(=O)c2cc(F)c(N3CCNCC3)cc21 [NORFLOXACIN] | – | 0.5 µg/mL (≈ 1.57 µM) | – | 0.06 µg/mL (≈ 0.188 µM) | – | – |
| CCc1c2s[nH]c(=O)c2c(=O)n2ccc(N3CCC(N(C)C)C3)cc12 (racemic) | inactive | 8 µg/mL (≈ 22.3 µM) | 79 µM | 4 µg/mL (≈ 11.2 µM) | 24 µM | inactive |
| CCc1c2s[nH]c(=O)c2c(=O)n2ccc(N3CCNCC3)cc12 | inactive | 16 µg/mL (≈ 48.4 µM) | 37 µM | 4 µg/mL (≈ 12.1 µM) | 14 µM | inactive |
| CCc1c2s[nH]c(=O)c2c(=O)n2ccc(-c3ccncc3)cc12 | inactive | 0.125 µg/mL (≈ 0.387 µM) | 8.1 µM | 0.25 µg/mL (≈ 0.773 µM) | 0.4 µM | inactive |
